Active and inactive are the calls of the source.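 The calls were made as follows: active = inhibition of at least 50% against any of four protein arginine deiminase enzymes; inactive = the rest.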

Assay in all cases: PAD1-4 inhibition by competitive ABPP, late-stage follow-up, orthogonal assay for PAD4 inhibitor project, biochemical, fluorescence, gel-based ABPP, HTS hits (AID 588487)
Test [1] has as its target Protein-arginine deiminase type-1 (Homo sapiens) (UniProt Q9ULC6). Conditions: recombinant PAD1-4, gel-based ABPP, RFA probe fluorescence; PAD1; at 10 µM; hits give high values. An outline of the steps:
(§1)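 Assay system: recombinant PAD1, PAD2, PAD3 or PAD4 / Probe or stimulus: RFA fluorescent probe at 1 µM / Doses: single compound dose of 10 µM, DMSO vehicle / Timing: 15 min compound pre-incubation plus 30 min probe step, 37 °C / Technique: in-gel fluorescence scan of probe-labeled PAD band after SDS-PAGE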

The target of test [2] is Protein-arginine deiminase type-2 (Homo sapiens) (UniProt Q9Y2J8). Conditions: recombinant PAD1-4, gel-based ABPP, RFA probe fluorescence; PAD2; at 10 µM; hits give high values. An outline of the steps:
as §1

The target of test [3] is Protein-arginine deiminase type-3 (Homo sapiens) (UniProt Q9ULW8). Conditions: recombinant PAD1-4, gel-based ABPP, RFA probe fluorescence; PAD3; at 10 µM; hits give high values. The method in brief: as §1
Protein-arginine deiminase type-3 (Homo sapiens), sequence (Q9ULW8 whole entry, looked up): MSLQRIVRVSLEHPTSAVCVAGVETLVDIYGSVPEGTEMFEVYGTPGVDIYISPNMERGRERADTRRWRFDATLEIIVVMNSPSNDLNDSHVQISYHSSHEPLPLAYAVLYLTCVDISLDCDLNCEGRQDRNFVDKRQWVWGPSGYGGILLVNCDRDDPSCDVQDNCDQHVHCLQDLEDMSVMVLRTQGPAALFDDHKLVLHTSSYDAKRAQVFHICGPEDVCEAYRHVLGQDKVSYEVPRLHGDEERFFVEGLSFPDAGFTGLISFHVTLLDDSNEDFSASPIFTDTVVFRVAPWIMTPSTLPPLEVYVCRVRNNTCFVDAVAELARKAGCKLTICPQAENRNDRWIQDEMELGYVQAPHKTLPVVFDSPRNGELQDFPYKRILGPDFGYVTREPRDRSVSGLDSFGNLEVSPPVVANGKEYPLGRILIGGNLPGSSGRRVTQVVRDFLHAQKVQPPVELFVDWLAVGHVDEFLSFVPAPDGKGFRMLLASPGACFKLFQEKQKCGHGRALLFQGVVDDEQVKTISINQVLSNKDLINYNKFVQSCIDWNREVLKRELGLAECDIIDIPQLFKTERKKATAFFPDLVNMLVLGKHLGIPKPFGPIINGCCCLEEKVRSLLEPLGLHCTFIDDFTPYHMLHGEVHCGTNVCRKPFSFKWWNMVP
Test [4] has as its target Protein-arginine deiminase type-4 (Homo sapiens) (UniProt Q9UM07). Conditions: recombinant PAD1-4, gel-based ABPP, RFA probe fluorescence; PAD4; at 10 µM; hits give high values. An outline of the steps: as §1

Protein-arginine deiminase type-1 (Homo sapiens), sequence (Q9ULC6 whole entry, looked up): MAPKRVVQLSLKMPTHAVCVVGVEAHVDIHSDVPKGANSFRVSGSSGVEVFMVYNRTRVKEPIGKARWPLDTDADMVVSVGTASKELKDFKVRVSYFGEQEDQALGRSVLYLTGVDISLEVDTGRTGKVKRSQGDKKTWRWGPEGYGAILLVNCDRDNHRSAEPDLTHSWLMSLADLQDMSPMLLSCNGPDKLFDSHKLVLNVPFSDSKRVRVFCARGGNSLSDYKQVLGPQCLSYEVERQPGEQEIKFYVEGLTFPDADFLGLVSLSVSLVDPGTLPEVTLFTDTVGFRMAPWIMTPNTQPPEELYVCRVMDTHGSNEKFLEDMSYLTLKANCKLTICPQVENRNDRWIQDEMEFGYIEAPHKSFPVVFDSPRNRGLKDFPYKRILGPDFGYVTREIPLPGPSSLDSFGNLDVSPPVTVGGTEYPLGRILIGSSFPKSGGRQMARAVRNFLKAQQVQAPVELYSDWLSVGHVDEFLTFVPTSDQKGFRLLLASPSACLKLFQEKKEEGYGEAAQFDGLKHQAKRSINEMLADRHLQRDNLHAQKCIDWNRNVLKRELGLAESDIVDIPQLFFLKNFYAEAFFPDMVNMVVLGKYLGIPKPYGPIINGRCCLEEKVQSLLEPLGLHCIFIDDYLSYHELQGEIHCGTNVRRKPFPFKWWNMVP
Protein-arginine deiminase type-2 (Homo sapiens), sequence (Q9Y2J8 whole entry, looked up): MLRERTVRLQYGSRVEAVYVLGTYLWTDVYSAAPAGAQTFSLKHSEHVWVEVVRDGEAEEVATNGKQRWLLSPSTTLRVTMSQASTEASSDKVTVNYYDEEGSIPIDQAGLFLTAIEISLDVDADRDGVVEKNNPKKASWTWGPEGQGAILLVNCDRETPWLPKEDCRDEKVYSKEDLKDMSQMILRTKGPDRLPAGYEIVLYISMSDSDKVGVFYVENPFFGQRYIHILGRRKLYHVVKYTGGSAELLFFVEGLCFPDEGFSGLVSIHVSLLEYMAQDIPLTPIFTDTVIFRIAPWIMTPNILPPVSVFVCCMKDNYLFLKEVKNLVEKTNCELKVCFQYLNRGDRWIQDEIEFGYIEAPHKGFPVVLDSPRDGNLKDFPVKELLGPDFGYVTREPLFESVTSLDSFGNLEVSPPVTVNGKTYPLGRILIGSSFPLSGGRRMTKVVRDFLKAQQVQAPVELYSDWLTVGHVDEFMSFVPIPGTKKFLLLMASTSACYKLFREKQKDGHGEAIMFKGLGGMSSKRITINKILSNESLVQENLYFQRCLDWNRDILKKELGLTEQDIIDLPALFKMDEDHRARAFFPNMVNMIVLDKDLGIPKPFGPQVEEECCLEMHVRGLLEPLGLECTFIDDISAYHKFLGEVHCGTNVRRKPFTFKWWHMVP
Protein-arginine deiminase type-4 (Homo sapiens), sequence (Q9UM07 whole entry, looked up): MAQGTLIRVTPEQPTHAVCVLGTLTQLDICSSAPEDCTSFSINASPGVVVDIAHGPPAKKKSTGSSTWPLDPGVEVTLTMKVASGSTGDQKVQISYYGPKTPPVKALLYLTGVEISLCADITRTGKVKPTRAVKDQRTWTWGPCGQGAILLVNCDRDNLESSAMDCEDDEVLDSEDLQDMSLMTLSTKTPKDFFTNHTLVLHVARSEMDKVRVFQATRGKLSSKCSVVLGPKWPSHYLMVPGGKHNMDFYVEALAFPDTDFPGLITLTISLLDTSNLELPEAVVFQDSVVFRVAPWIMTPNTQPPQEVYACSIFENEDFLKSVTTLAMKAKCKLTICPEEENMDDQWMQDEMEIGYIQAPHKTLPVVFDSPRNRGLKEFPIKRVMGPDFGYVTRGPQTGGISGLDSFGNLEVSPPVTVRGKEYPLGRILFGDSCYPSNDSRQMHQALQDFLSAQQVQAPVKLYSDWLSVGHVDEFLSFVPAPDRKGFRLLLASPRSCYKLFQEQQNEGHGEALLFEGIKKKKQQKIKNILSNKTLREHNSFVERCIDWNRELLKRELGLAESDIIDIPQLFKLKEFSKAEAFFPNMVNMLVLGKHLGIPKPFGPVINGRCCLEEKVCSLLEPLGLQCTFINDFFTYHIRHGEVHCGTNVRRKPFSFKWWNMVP

`COc1ccc(C2C(C#N)=C(N)N(N(C)C)C3=C2C(=O)CCC3)cc1` (centres undefined): the inhibition in test [1] was 13% (inactive); in test [2], 21% (inactive); in test [3], 49% (inactive); in test [4] it was 55%.

In the case of `CCOc1ccccc1C(=O)NCC(=O)NCCCc1ccccc1`, the inhibition was -8% (inactive) in test [1], 26% (inactive) in test [2], 11% (inactive) in test [3] and 31% (inactive) in test [4].

With `CCOc1c(Br)cc(/C=C2\C(=O)N(CCC#N)N=C2C)cc1OC`, the inhibition in test [1] was 45% (inactive); in test [2], 25% (inactive); in test [3], 15% (inactive); in test [4], 52%.

`CCN(CC)c1cccc(OC2=NS(=O)(=O)c3ccccc32)c1`: the inhibition was 60% in test [1], 50% in test [2], 32% (inactive) in test [3] and 17% (inactive) in test [4].

For the compound `O=C(NCC1CCCO1)c1cc2c([nH]c3ccccc32)c(-c2ccc(F)cc2)n1` (centres undefined), the inhibition was 36% (inactive) in test [1], 13% (inactive) in test [2], -27% (inactive) in test [3] and 78% in test [4].

Regarding `CC(=O)N(Cc1cc(=O)[nH]c2ccccc12)c1cccc(C)c1`, the inhibition in test [1] is 58%; in test [2] it was 19% (inactive); in test [3], 39% (inactive); in test [4], -7% (inactive).

Source of the values: PubChem BioAssay AID588487 (The Scripps Research Institute Molecular Screening Center, 2011).
